EC50 and IC50 data for eight compounds are collected here from ChEMBL document CHEMBL1255362, “Mutations in human immunodeficiency virus type 1 integrase confer resistance to the naphthyridine L-870,810 and cross-resistance to the clinical trial drug GS-9137” (Antimicrob Agents Chemother, 2008).

Each structure is given as a SMILES string. pEC50, pIC50: −log10 of the molar value.

Type in all cases: functional, organism-based
The test system of test [1] is Human immunodeficiency virus 1. The test can be described thus: Antiviral activity against HIV 1 NL4.3 assessed as inhibition of virus-induced cytopathic effect by MTT assay. The settings on record: Human immunodeficiency virus 1, NL4.3. Summed up:
(§1)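 MT-4 cells (RPMI 1640, 10% heat-inactivated FCS, 2 mM L-glutamine, 37°C, 5% CO2) infected with 100 to 300 CCID50 of virus, titrated on MT-4 cells. Fivefold serial drug dilutions were present during infection. Protection from viral CPE was read by MTT reduction to formazan, measured spectrophotometrically. IC50 is the concentration giving 50% protection.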
A general note: Damage to the host cells serves as the signal in cytopathic effect assays.

The subject of test [2] is Human immunodeficiency virus 1. The test can be described thus: Antiviral activity against HIV 1 RIN HIV 1 RIN harboring integrase gene infected in MT-4 cells assessed as inhibition of virus-induced cytopathic effect by MTT assay after 40 passages selected in presence of compound. Conditions: Human immunodeficiency virus 1, RIN, MT4. The method in brief:
as §1

For test [3], the system named is Human immunodeficiency virus 1. The test can be described thus: Antiviral activity against HIV 1 RIN harboring integrase gene infected in MT-4 cells assessed as inhibition of virus-induced cytopathic effect by MTT assay after 20 passages selected in presence of compound. Conditions: Human immunodeficiency virus 1, RIN, MT4.
Test [4] has as its system Human immunodeficiency virus 1. Kind of test: Antiviral activity against HIV 1 3B harboring integrase E92Q, S230N and L34M triple mutant infected in MT-4 cells assessed as inhibition of virus-induced cytopathic effect by MTT assay selected after 60 passages in presence of compound. The settings on record: Human immunodeficiency virus 1, 3B, MT4. Summed up:
as §1

For test [5], the system named is Human immunodeficiency virus 1. The test can be described thus: Antiviral activity against HIV 1 3B harboring integrase E92Q S230N double mutant infected in MT-4 cells assessed as inhibition of virus-induced cytopathic effect by MTT assay selected after 20 passages in presence of compound. Conditions: Human immunodeficiency virus 1, 3B, MT4. Summed up:
as §1

In test [6] the test system is Human immunodeficiency virus 1. The test can be described thus: Antiviral activity against HIV 1 3B infected in MT-4 cells assessed as inhibition of virus-induced cytopathic effect by MTT assay. Conditions: Human immunodeficiency virus 1, 3B, MT4. Summed up: as §1
Test [7] deals with Human immunodeficiency virus 1. The test can be described thus: Antiviral activity against HIV 1 NL4.3 integrase S230N mutant infected in human MT-4 cells assessed as inhibition of virus-induced cytopathic effect by MTT assay. The settings on record: Human immunodeficiency virus 1, NL4.3, MT4. The method in brief: as §1
The test system of test [8] is Human immunodeficiency virus 1. The test can be described thus: Antiviral activity against HIV 1 3B harboring integrase L34M mutant infected in MT-4 cells assessed as inhibition of virus-induced cytopathic effect by MTT assay selected after 40 passages in presence of compound. The settings on record: Human immunodeficiency virus 1, 3B, MT4. Summed up:
as §1

Test [9] has as its system Human immunodeficiency virus 1. The test can be described thus: Antiviral activity against HIV 1 NL4.3 integrase E92Q mutant infected in human MT-4 cells assessed as inhibition of virus-induced cytopathic effect by MTT assay. The settings on record: Human immunodeficiency virus 1, NL4.3, MT4. The method in brief: as §1
Test [10] deals with Human immunodeficiency virus 1. Kind of test: Antiviral activity against HIV 1 RIN harboring integrase gene infected in MT-4 cells assessed as inhibition of virus-induced cytopathic effect by MTT assay. The settings on record: Human immunodeficiency virus 1, RIN, MT4. Summed up: as §1
For test [11], the system named is Human immunodeficiency virus 1. Kind of test: Antiviral activity against HIV 1 NL4.3 harboring integrase L74M mutant infected in human MT-4 cells assessed as inhibition of virus-induced cytopathic effect by MTT assay. The settings on record: Human immunodeficiency virus 1, NL4.3, MT4. Summed up: as §1
Test [12] deals with Human immunodeficiency virus 1. Kind of test: Antiviral activity against HIV 1 RIN HIV 1 RIN harboring integrase gene infected in MT-4 cells assessed as inhibition of virus-induced cytopathic effect by MTT assay after 60 passages selected in presence of compound. The settings on record: Human immunodeficiency virus 1, RIN, MT4. Summed up: as §1
In test [13] the test system is Human immunodeficiency virus 1. Kind of test: Antiviral activity against HIV 1 3B infected in MT-4 cells assessed as inhibition of virus-induced cytopathic effect by MTT assay selected after 50 passages in presence of compound. Conditions: Human immunodeficiency virus 1, 3B, MT4. The method in brief:
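Selected strains came from serial passage of HIV-1(IIIB) in MT-4 cells, started at MOI 0.01 with drug at 0.005 µM. Cultures were checked for CPE every 3 to 4 days. Supernatant from CPE-positive cultures went onto fresh cells at equal or higher drug concentration; cultures without breakthrough were subcultured at the same concentration. Susceptibility was tested by the MT-4/MTT CPE assay.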

One may read the pEC50 as −log10 of the EC50, conventionally taken in molar units. `COc1cc2c(cc1Cc1cccc(Cl)c1F)c(=O)c(C(=O)O)cn2[C@H](CO)C(C)C`: the pEC50 in test [1] is 9.15; in test [2] it was 7.74; in test [3], 7.82; in test [4], 7.11; in test [5], 7.48; in test [6], 9.00. The pEC50 in [7] was 9.05; in [8], 7.30; in [9] it was 7.92; in test [10], 9.15; in test [11], 9.22; in test [12], 7.23.
For `Cc1nnc(C(=O)NC(C)(C)c2nc(C(=O)NCc3ccc(F)cc3)c(O)c(=O)n2C)o1`, the pEC50 was 8.30 in [1]; 7.60 in test [2]; 8.00 in test [3]; 8.05 in test [7]; 7.82 in [9]; 8.22 in test [10]. In addition, the values for the pEC50 in [11] and in [12] were 8.15 and 7.17, respectively.
Turning to `COc1cccc2c1c(C(=O)/C=C(\O)C(=O)O)cn2Cc1ccc(F)cc1`, the pEC50 in test [1] is 6.25; in test [2], 5.97; in [3], 6.28; in test [4], 5.44; in test [5], 5.72; in [6], 6.41. Besides, the pEC50 is 6.31 in test [7]; 5.73 in [8]; 6.18 in test [9]; 6.36 in test [10]; 6.49 in test [11]; 5.58 in [12].
Usually pIC50 stands for the negative decadic logarithm of the IC50, by convention in mol/L. For `O=C(NCc1ccc(F)cc1)c1nc(N2CCCCS2(=O)=O)c2cccnc2c1O`, the negative logarithm of the EC50 (pEC50) was 8.40 in test [1]; 7.19 in [2]; 7.74 in [3]; 6.26 in test [4]; 6.96 in [5]; 8.30 in test [6]. The negative logarithm of the EC50 (pEC50) in [7] was 8.15; in [8], 6.77; in test [9], 7.14; in [10], 8.40; in test [11] it was 8.40; in test [12], 6.72. The negative logarithm of the IC50 (pIC50) in test [13] is 5.96.
Turning to `Cc1ccnc2c1NC(=O)c1cccnc1N2C1CC1` [NEVIRAPINE], the pEC50 in [2] was 6.82; in test [4], 6.51; in test [5], 6.42; in test [6], 6.34; in test [8], 6.46; in test [10], 6.77. Further, the pEC50 in [12] was 6.82.
Take `c1cc(CN2CCCNCCNCCCNCC2)ccc1CN1CCCNCCNCCCNCC1` [PLERIXAFOR]: the pEC50 is 8.10 in test [2]; 8.10 in test [3]; 7.25 in test [4]; 7.31 in test [5]; 7.47 in test [6]; 7.55 in test [8]. Moreover, the pEC50 in [10] is 7.85; in test [12] it was 8.10.
With `CC(C)c1nc(CN(C)C(=O)N[C@H](C(=O)N[C@@H](Cc2ccccc2)C[C@H](O)[C@H](Cc2ccccc2)NC(=O)OCc2cncs2)C(C)C)cs1` [RITONAVIR], the pEC50 in test [1] is 6.89; in test [2], 7.38; in [3], 7.41; in test [4], 7.22; in test [5], 7.16; in test [6], 7.26. For the same compound, the pEC50 in test [7] is 7.05; in test [8], 7.16; in test [9], 7.24; in [10], 7.37; in test [11] it was 7.22; in [12], 7.39.
`Cc1cn([C@H]2C[C@H](N=[N+]=[N-])[C@@H](CO)O2)c(=O)[nH]c1=O` [ZIDOVUDINE]: the negative-log EC50 (pEC50) is 8.15 in [1]; 7.66 in [2]; 7.66 in test [3]; 8.15 in test [4]; 7.74 in [5]; 7.74 in test [6]. The pEC50 in [7] was 8.22; in [8] it was 8.40; in [9], 8.15; in test [10], 7.74; in test [11], 8.30; in test [12], 7.66.
